Laboratory results as given in ChEMBL document CHEMBL1137261, “Structural insights into the ATP binding pocket of the anaplastic lymphoma kinase by site-directed mutagenesis, inhibitor binding analysis, and homology modeling” (J Med Chem, 2006).
The source made the active and inactive calls. The calls are words filed in the database; no cut-off is given here.

Legend:
BaF3 [1] = assay: Antiproliferative activity against murine BaF3 cells expressing wild type NPM/ALK by [3H]thymidine uptake assay; format: functional, cell-based; settings: Mus musculus
In short: (§1)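 IL-3-independent BaF3 clones stably transfected (electroporation, G418 selection) with human NPM/ALK, WT or L256T; RPMI 1640 + 10% FBS, 37 °C, 5% CO2. Seeded 10^4/well, exposed to inhibitor (0-4 µM range in figure) or vehicle for 8-48 h; 3[H]-thymidine uptake.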

BaF3 [2] = assay: Antiproliferative activity against murine BaF3 cells expressing NPM/ALK L256T mutant by [3H]thymidine uptake assay; format: functional, cell-based; settings: Mus musculus; in short: as §1
BaF3 [3] = assay: Induction of cell death of murine BaF3 cells expressing NPM/ALK L256T mutant by trypan blue exclusion assay; format: functional, cell-based; settings: Mus musculus
[4] = biological target: T1, NPM/ALK (Nucleophosmin/ALK tyrosine kinase receptor) (Homo sapiens, UniProt Q9UM73); assay: Inhibition of wild type NPM/ALK autophosphorylation activity in BaF3 cells by antiphosphotyrosine immunoblotting assay; format: cell-based
T1 sequence (Q9UM73 whole entry): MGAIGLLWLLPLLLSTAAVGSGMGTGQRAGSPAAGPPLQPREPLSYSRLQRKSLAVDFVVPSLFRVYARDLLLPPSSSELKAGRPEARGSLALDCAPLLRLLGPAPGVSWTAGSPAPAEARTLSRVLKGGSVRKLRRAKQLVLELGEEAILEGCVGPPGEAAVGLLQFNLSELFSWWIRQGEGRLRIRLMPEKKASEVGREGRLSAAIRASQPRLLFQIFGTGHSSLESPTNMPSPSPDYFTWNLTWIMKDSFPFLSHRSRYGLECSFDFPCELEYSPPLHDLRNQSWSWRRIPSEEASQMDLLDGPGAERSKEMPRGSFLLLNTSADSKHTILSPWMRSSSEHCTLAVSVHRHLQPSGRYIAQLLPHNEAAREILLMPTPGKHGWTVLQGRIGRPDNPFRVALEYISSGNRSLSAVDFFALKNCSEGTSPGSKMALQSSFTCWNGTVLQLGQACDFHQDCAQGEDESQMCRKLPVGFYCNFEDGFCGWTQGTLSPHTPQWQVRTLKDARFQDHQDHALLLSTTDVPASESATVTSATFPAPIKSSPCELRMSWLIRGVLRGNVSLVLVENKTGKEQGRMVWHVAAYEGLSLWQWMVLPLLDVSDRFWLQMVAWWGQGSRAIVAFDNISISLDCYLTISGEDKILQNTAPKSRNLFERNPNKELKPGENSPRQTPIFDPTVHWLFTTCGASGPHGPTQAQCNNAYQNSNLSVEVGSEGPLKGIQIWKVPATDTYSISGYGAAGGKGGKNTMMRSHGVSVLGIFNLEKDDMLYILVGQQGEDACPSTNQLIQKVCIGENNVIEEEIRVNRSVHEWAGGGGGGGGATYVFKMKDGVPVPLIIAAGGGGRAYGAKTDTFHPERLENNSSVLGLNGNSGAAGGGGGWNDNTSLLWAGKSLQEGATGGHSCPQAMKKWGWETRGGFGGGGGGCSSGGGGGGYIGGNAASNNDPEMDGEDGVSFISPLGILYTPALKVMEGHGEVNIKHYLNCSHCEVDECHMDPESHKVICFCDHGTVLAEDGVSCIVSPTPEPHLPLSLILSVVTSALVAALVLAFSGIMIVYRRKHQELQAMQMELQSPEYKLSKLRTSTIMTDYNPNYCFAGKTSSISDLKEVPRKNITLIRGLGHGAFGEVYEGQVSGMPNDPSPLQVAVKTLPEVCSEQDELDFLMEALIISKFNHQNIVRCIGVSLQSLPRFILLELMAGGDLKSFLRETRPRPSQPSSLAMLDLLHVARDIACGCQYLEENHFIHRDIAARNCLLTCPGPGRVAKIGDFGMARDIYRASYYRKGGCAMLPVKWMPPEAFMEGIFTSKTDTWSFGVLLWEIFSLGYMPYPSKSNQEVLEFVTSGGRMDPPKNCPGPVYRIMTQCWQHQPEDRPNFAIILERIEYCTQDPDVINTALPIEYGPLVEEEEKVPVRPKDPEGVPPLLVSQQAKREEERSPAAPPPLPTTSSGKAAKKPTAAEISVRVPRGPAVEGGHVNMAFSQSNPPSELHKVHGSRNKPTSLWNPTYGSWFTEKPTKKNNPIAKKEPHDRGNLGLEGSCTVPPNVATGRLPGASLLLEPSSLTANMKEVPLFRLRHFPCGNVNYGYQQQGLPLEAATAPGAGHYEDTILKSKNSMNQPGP
T1 sequence (P06748 whole entry, further chain): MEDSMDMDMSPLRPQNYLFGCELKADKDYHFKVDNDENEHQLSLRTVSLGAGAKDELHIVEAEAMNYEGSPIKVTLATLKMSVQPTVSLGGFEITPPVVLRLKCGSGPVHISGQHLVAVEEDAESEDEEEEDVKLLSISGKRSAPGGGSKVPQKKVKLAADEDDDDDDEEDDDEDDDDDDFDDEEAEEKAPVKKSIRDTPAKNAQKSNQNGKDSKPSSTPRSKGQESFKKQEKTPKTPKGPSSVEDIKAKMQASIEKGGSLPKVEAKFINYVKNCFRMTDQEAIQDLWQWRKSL

[5] = biological target: T2, NPM/ALK (Nucleophosmin/ALK tyrosine kinase receptor) (Homo sapiens, UniProt P06748+Q9UM73, L256T); assay: Inhibition of NPM/ALK L256T mutant kinase activity in BaF3 cells by radioenzymatic assay; format: cell-based
T2 sequence (P06748 whole entry, stated change not applied): as the sequence (P06748 whole entry, further chain) above
T2 sequence (Q9UM73 19-1620 L256T limits assumed, stated change not applied): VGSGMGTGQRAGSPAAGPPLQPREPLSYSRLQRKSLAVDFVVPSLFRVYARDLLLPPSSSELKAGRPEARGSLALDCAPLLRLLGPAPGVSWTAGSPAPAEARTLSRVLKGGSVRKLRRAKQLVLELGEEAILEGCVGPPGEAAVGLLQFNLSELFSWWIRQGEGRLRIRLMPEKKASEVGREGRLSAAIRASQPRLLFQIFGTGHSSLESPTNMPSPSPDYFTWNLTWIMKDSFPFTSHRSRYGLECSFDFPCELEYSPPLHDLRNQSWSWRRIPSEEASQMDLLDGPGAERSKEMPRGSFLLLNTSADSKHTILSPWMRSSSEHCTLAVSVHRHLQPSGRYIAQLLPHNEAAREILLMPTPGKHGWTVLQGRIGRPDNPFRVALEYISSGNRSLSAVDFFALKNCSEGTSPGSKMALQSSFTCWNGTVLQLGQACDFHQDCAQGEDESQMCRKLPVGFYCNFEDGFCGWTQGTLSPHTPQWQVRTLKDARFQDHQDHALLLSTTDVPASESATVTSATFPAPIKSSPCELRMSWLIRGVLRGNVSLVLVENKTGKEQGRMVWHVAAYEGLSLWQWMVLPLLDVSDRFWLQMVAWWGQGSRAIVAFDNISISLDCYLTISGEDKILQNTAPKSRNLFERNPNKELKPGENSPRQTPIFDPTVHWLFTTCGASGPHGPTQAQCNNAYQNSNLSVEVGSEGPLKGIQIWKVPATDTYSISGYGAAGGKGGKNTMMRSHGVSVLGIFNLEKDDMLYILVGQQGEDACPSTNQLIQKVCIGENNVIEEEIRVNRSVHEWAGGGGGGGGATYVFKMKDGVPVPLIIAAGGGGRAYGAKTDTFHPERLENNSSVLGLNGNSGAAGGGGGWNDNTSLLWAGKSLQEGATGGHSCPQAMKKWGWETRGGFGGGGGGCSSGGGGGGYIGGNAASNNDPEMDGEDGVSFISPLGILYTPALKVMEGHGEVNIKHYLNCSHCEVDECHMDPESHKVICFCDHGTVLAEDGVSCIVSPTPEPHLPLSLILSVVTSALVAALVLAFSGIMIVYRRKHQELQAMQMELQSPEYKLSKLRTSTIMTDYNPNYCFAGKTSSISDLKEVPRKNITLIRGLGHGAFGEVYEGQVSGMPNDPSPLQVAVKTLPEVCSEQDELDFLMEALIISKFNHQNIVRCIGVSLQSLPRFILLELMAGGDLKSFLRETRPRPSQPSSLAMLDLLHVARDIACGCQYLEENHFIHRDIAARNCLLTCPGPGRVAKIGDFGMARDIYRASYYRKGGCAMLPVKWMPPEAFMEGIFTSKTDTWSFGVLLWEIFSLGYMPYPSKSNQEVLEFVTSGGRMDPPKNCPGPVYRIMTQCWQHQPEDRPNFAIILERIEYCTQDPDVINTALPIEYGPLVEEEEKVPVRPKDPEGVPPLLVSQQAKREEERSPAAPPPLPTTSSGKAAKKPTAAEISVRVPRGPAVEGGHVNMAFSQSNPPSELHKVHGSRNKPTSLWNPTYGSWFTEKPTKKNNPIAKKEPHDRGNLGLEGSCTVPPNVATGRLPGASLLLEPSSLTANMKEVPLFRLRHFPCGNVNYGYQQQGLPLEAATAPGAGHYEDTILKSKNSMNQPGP

[6] = biological target: T2, NPM/ALK (Nucleophosmin/ALK tyrosine kinase receptor); assay: Inhibition of NPM/ALK L256T mutant autophosphorylation activity in BaF3 cells by antiphosphotyrosine immunoblotting assay; format: cell-based
[7] = biological target: T1, NPM/ALK (Nucleophosmin/ALK tyrosine kinase receptor); assay: Inhibition of wild type NPM/ALK kinase activity in BaF3 cells by radioenzymatic assay; format: cell-based

IC50 (BaF3 [1]) | IC50 (BaF3 [2]) | IC50 [4] | IC50 [5] | IC50 [6] | IC50 [7] | Compound | Activity (BaF3 [3])
7100 nM | 9100 nM | – | – | – | – | Cc1ccc(NC(=O)c2ccc(CN3CCN(C)CC3)cc2)cc1Nc1nccc(-c2cccnc2)n1 [IMATINIB] | –
2000 nM | 1800 nM | – | – | – | – | CSc1cccc(Nc2ncc3cc(-c4c(Cl)cccc4Cl)c(=O)n(C)c3n2)c1 | Active
1000 nM | 200 nM | > 20 µM | 150 nM | 200 nM | > 10 µM | COc1cc(Nc2c(C#N)cnc3cc(OCCCN4CCN(C)CC4)c(OC)cc23)c(Cl)cc1Cl [BOSUTINIB] | Active
